Results from ChEMBL document CHEMBL1156179 (J Med Chem, 2010).

Tests used:
[1] = target: T1, Adenosine receptor A2b (Homo sapiens, UniProt P29275); experiment: Antagonist activity at human cloned adenosine A2b receptor expressed in CHO cells assessed as inhibition of NECA-stimulated cAMP accumulation; assay type: functional, cell-based
T1 sequence (P29275 whole entry): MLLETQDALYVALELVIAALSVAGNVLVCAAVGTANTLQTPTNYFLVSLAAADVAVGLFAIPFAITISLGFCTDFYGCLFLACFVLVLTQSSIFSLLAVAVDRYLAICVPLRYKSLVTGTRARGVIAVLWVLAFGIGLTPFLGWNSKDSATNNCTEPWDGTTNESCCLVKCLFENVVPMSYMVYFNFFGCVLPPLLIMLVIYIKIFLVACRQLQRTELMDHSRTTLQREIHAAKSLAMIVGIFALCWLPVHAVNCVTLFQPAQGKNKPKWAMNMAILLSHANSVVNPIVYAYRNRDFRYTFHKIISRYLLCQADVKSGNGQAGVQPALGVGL
Outline: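 Membranes from CHO cells with hA2B receptor, prepared by a single 30 min spin at 54000g and resuspended in 50 mM Tris/HCl pH 7.4, used fresh. Antagonist inhibition of NECA-stimulated adenylyl cyclase gave IC50 by Hill fit; Ki from Cheng–Prusoff.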

[2] = target: Adenosine receptor A2a (Homo sapiens, UniProt P29274); experiment: Displacement of [3H]NECA from human cloned adenosine A2a receptor expressed in CHO cells; assay type: cell-based
Adenosine receptor A2a, sequence (P29274 whole entry): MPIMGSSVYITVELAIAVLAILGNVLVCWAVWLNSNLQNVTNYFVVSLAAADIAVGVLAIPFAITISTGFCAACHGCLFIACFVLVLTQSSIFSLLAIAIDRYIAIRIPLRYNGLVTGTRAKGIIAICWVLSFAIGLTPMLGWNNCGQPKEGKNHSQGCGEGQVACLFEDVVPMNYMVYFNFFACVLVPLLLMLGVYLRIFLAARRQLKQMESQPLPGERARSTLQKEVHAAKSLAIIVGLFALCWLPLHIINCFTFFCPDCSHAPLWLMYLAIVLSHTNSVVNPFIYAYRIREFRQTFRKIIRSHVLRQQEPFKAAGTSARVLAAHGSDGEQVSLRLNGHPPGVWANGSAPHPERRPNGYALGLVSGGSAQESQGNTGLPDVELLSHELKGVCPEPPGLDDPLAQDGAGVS
Outline: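 hA2A-CHO membranes, prepared by two-step centrifugation, were incubated with 30 nM [3H]NECA, 50 μg protein and graded compound under the A1 binding conditions. Nonspecific binding with 100 μM R-PIA.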

[3] = target: T2, Adenosine receptor A1 (Homo sapiens, UniProt P30542); experiment: Displacement of [3H]CCPA from human cloned adenosine A1 receptor expressed in CHO cells; assay type: cell-based
T2 sequence (P30542 whole entry): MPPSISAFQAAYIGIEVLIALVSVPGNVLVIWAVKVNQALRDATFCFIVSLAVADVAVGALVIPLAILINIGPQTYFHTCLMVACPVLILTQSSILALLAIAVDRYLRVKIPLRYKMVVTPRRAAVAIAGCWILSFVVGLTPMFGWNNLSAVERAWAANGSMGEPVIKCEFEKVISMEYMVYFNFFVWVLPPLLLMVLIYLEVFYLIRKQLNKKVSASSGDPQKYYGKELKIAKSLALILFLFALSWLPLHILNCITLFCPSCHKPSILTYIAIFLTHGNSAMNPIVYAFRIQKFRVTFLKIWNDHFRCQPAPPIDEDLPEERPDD
Outline: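 CHO membranes with hA1 receptor, from 1000g 4 min spin then 100000g 30 min. Incubated 3 h at 25 °C with 1 nM [3H]CCPA, 0.2 U/mL adenosine deaminase, 20 μg protein in 50 mM Tris/HCl pH 7.4 and graded compound. Nonspecific binding with 1 mM theophylline.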

[4] = target: Adenosine receptors; A1 & A3 (Homo sapiens) (UniProt P30542+P0DMS8); experiment: Selectivity ratio of Ki for human adenosine A1 receptor to Ki for human adenosine A3
[5] = target: T3, Adenosine receptor A3 (Homo sapiens, UniProt P0DMS8); experiment: Displacement of [3H]NECA from human cloned adenosine A3 receptor expressed in CHO cells; assay type: cell-based
T3 sequence (P0DMS8 whole entry): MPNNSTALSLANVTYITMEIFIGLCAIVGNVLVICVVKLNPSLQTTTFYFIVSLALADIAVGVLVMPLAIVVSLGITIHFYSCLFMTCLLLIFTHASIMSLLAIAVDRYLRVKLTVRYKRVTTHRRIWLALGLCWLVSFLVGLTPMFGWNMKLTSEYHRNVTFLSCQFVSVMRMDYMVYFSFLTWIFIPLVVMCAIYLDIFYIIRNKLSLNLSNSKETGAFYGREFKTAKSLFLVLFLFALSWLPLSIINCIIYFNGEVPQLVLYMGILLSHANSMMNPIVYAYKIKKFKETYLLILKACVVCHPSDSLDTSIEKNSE

[6] = species on record: Homo sapiens; experiment: Selectivity ratio of Ki for human adenosine A2A receptor to Ki for human adenosine A3

Row | Compound | Ki [1] | Ki [2] | Ki [3] | Ratio Ki [4] | Ki [5] | Ratio Ki [6]
1 | Nc1nc2nn(CCc3ccccc3)cc2c2nc(-c3ccccc3)nn12 | > 10000 nM | 196 nM | 74.8 nM | 0.975 | 76.7 nM | 2.56
2 | O=C(Nc1nc2nn(CCc3ccccc3)cc2c2nc(-c3ccc(Br)cc3)nn12)c1ccccc1 | > 10000 nM | > 100000 nM | 270 nM | 1.76 | 153 nM | > 654
3 | COc1ccc(-c2nc3c4cn(C)nc4nc(NC(=O)c4ccccc4)n3n2)cc1 | > 10000 nM | > 100000 nM | > 30000 nM | > 14300 | 2.1 nM | > 47600
4 | Cn1cc2c(nc(NC(=O)c3ccccc3)n3nc(-c4ccc(Cl)cc4)nc23)n1 | > 10000 nM | > 100000 nM | > 30000 nM | > 10600 | 2.82 nM | > 35500
5 | O=C(Nc1nc2nn(CCc3ccccc3)cc2c2nc(-c3ccccc3)nn12)c1ccccc1 | > 10000 nM | 963 nM | 313 nM | 13.1 | 23.9 nM | 40.3
6 | Cn1cc2c(nc(NC(=O)Cc3ccccc3)n3nc(-c4ccco4)nc23)n1 |  |  |  | 867 |  | 522
7 | CCn1cc2c(nc(N)n3nc(-c4ccc(Cl)cc4)nc23)n1 | > 10000 nM | 843 nM | 1570 nM | 22.9 | 68.7 nM | 12.3
8 | Nc1nc2nn(CCc3ccccc3)cc2c2nc(-c3ccc(Cl)cc3)nn12 | > 10000 nM | 2180 nM | 204 nM | 2.56 | 79.7 nM | 27.4
9 | COc1ccc(-c2nc3c4cn(C)nc4nc(N)n3n2)cc1 | > 10000 nM | 1190 nM | 9730 nM | 583 | 16.7 nM | 71.3
10 | COc1ccc(-c2nc3c4cn(C)nc4nc(N(C(=O)c4ccccc4)C(=O)c4ccccc4)n3n2)cc1 | > 10000 nM | > 10000 nM | > 10000 nM | > 1450 | 6.88 nM | > 1450
11 | Cn1cc2c(nc(NC(=O)Cc3ccccc3)n3nc(-c4ccc(Br)cc4)nc23)n1 | > 10000 nM | > 100000 nM | 24400 nM | 70700 | 0.345 nM | > 290000
12 | Cn1cc2c(nc(NC(=O)Cc3ccccc3)n3nc(-c4ccc([N+](=O)[O-])cc4)nc23)n1 | > 10000 nM | 23900 nM | 23200 nM | 37200 | 0.624 nM | 38300
13 | Cn1cc2c(nc(N(C(=O)c3ccccc3)C(=O)c3ccccc3)n3nc(-c4ccc(Cl)cc4)nc23)n1 | > 10000 nM | > 10000 nM | > 10000 nM | > 1440 | 6.94 nM | > 1440
14 | Cn1cc2c(nc(NC(=O)Cc3ccccc3)n3nc(-c4ccccc4)nc23)n1 | > 10000 nM | 778 nM | 562 nM | 5200 | 0.108 nM | 7200
15 | COc1ccc(-c2nc3c4cn(CCc5ccccc5)nc4nc(N)n3n2)cc1 | > 10000 nM | 1400 nM | 289 nM | 11.6 | 25 nM | 56
16 | Cn1cc2c(nc(N)n3nc(-c4ccc([N+](=O)[O-])cc4)nc23)n1 | > 10000 nM | > 10000 nM | > 300000 nM | > 458 | 655 nM | > 15.3

Row | Compound | Ki [1] | Ki [2] | Ki [3] | Ratio Ki [4] | Ki [5] | Ratio Ki [6]
17 | Cn1cc2c(nc(N)n3nc(-c4ccco4)nc23)n1 |  |  |  | 0.33 |  | 0.009
18 | Cn1cc2c(nc(NC(=O)c3ccccc3)n3nc(-c4ccc([N+](=O)[O-])cc4)nc23)n1 | > 10000 nM | > 100000 nM | > 30000 nM | > 532 | 56.4 nM | > 1770
19 | Cn1cc2c(nc(NC(=O)Cc3ccccc3)n3nc(-c4ccc(F)cc4)nc23)n1 | > 10000 nM | 2540 nM | 2290 nM | 11400 | 0.201 nM | 12600
20 | Cn1cc2c(nc(N)n3nc(-c4ccc(F)cc4)nc23)n1 | > 10000 nM | 355 nM | 1010 nM | 32.2 | 31.4 nM | 11.3
21 | COc1ccc(-c2nc3c4cn(C)nc4nc(NC(=O)Cc4ccccc4)n3n2)cc1 | > 10000 nM | > 100000 nM | > 30000 nM | > 124000 | 0.241 nM | > 415000
22 | Nc1nc2nn(CCc3ccccc3)cc2c2nc(-c3ccc(F)cc3)nn12 | > 10000 nM | 127 nM | 39.1 nM | 0.773 | 50.6 nM | 2.51
23 | CCn1ncc2c1nc(N)n1nc(-c3ccc(Cl)cc3)nc21 | > 10000 nM | 83.8 nM | 121 nM | 0.21 | 565 nM | 0.15
24 | Cn1cc2c(nc(NC(=O)c3ccccc3)n3nc(-c4ccc(Br)cc4)nc23)n1 | > 10000 nM | > 100000 nM | > 30000 nM | > 5730 | 5.24 nM | > 19100
25 | Nc1nc2nn(CCc3ccccc3)cc2c2nc(-c3ccc(Br)cc3)nn12 | > 10000 nM | > 30000 nM | 498 nM | 2.25 | 221 nM | > 136
26 | Cn1cc2c(nc(N)n3nc(-c4ccc(Cl)cc4)nc23)n1 | > 10000 nM | 2020 nM | 4860 nM | 67.1 | 72.4 nM | 27.9
27 | Cn1cc2c(nc(N)n3nc(-c4ccccc4)nc23)n1 | > 10000 nM | 121 nM | 339 nM | 4.52 | 75 nM | 1.61
28 | Cn1cc2c(nc(NC(=O)Cc3ccccc3)n3nc(-c4ccc(Cl)cc4)nc23)n1 | > 10000 nM | 8320 nM | 4850 nM | 19600 | 0.248 nM | 33500
29 | Cn1cc2c(nc(NC(=O)c3ccccc3)n3nc(-c4ccccc4)nc23)n1 | > 10000 nM | 324 nM | 622 nM | 124 | 5 nM | 64.8
30 | Cn1cc2c(nc(NC(=O)c3ccccc3)n3nc(-c4ccc(F)cc4)nc23)n1 | > 10000 nM | > 100000 nM | 2530 nM | 738 | 3.43 nM | > 29200
31 | Cn1cc2c(nc(N)n3nc(-c4ccc(Br)cc4)nc23)n1 | > 10000 nM | 1500 nM | 2890 nM | 74.9 | 38.6 nM | 38.9
